Arrestin-AP2 inh = blocks beta-arrestin peptide binding to AP2 adaptin | FITC-arrestin peptide / GST-AP2 beads, flow cytometry; AP2 beta2 appendage carries R879A mutation | inhibition, % at 10 µM | 0.31% of 340,000 active | AID 504490;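 active = inhibition above a set limit, near 3 SD of compounds lacking own fluorescence, cut at about 54% in these data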;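 also: plate controls were DMSO wells for no effect and 5 µM unlabelled arrestin peptide for full effect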
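Test system: GST-tagged AP2 beta2-adaptin appendage (R879A) on 4 µm glutathione beads; also added: fluorescein-tagged arrestin peptide at 50 nM final; timing: 12 min plus 1 h, RT; signal: flow cytometry, FL1 (488/535 nm); read-out: percent drop in bead-associated FITC signal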
Rtt109 HAT inh = blocks Candida albicans Rtt109/Vps75 acetyltransferase activity; purified Rtt109/Vps75, ThioGlo CoA-SH fluorescence, 4 h; inhibition, % at 34.9 µM; 0.16% of 330,000 active; AID 540336;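 active = inhibition of at least 50% in every replicate; inconclusive = best replicate reaches 50% inhibition but some replicates fall short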
Target sequence (Q5AAJ8 whole entry, looked up): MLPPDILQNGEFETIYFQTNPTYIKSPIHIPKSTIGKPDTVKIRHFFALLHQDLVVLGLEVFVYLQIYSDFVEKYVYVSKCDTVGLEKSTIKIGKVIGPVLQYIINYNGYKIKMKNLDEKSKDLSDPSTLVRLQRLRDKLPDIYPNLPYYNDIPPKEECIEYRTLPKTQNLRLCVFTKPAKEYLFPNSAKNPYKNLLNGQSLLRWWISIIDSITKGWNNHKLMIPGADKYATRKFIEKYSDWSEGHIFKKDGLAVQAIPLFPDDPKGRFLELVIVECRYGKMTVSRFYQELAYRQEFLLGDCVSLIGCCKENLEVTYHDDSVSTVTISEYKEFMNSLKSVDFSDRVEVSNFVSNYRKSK
PfHsp90 yeast 2 = growth inhibition of yeast expressing Plasmodium Hsp90 | S. cerevisiae expressing PfHsp90, BacTiter-Glo ATP, 48 h; yeast lacking PDR1 and PDR3 efflux regulators | inhibition, % at 9.4 µM | 0.32% of 310,000 active;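 active = every replicate shows inhibition above about 80%, whatever the replicate mean, limit read from the data; inconclusive = mean inhibition reaches the set limit but some replicate falls short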;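 also: 0% = DMSO neutral controls and 100% = 20 µM radicicol positive controls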
N-glyco inh = N-linked glycosylation inhibition | D54 ERlucT glycosylation luciferase reporter, 24 h; percent of 100 nM tunicamycin response | reporter increase, % at 12.5 µM | 0.23% of 360,000 active | AID 588692;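 active = mean luciferase reporter signal, scaled so untreated is 0 and the glycosylation-blocking control 100, at or above a set limit in every replicate; inconclusive = mean reaches the limit but not every replicate does; inactive = mean below the limit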;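 also: luciferase carries N-glycosylation sites so blocking glycosylation raises the light; 0% = median of neutral control wells and 100% = median of 100 nM tunicamycin wells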
PAX8 inh HTS = inhibitors of PAX8 transcriptional activity in RMG-I cells | RMG-I TPO-luciferase reporter, SteadyGlo, 24 h | inhibition, % at 12.6 µM | 1.2% of 360,000 active;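 active = mean replicate inhibition at least 60% with every replicate also reaching 60%; inconclusive = only one of the two criteria is met; inactive = mean below 60% and not all replicates reaching 60%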;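 also: luciferase light reporting Pax8 driven TPO promoter activity; plate controls were median of neutral control wells for no effect and mitoxantrone controls for full effect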
HIV Env fusion = inhibitors of HIV Env-mediated cell fusion | 1.1% of 360,000 active | inhibition, % at 12.3 µM | AID 651610 | HeLa-JRFL Env/CEM21 cell fusion, luciferase;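 active = mean replicate inhibition score of at least 50 and every replicate individually at or above 50; inconclusive = only one of the two criteria met; inactive = mean below 50 and not all replicates reaching 50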;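 also: 0% = plate neutral controls and 100% = maraviroc near 300 nM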
* marks the source's active call; other numbers are inactive results; i = inactive; ? = inconclusive; · = no result given; ! = a repeat was not active; [ ] = remark or other dose. Hits are enriched below; roughly 2.3% of the tested compounds scored in any of these assays.

SMILES | Arrestin-AP2 inh | Rtt109 HAT inh | PfHsp90 yeast 2 | N-glyco inh | PAX8 inh HTS | HIV Env fusion
O=C(Nc1ccc(Cl)c(S(=O)(=O)N2CCCCC2)c1)C1=COCCO1 | 9.3 | 51.9* | · | -0.4 | 2.2 | -8.2
NCC[C@H]1CC[C@@H](NS(=O)(=O)Cc2ccccc2)[C@@H](CO)O1 | · | · | · | · | -1.5 | -7.8[16.7 µM]
COc1cc2c(oc(=O)c3cc(C)cc(OC)c32)c2c(C3OC(C)C(O)C(C)(O)C3O)ccc(O)c12 (centres undefined) | 47.8 | 2.2 | -22.2 | -2.4 | · | 56.3*
C[C@@H]1CN([C@H](C)CO)C(=O)Cc2cc(NS(=O)(=O)c3cccs3)ccc2O[C@H]1CN(C)Cc1ccc2c(c1)OCO2 | · | · | · | · | -6.0 | 6.8[16.7 µM]
COC(=O)C[C@H]1CC[C@H]2[C@H](COc3ccc(NC(=O)Nc4cccc(F)c4)cc3C(=O)N2C)O1 | · | · | · | · | -3.0 | ·
CC(C)OC(=O)c1ccc(NCc2cc(O)ccc2O)cc1 | -23.7 | 2.5 | 87.3* | -6.7 | 40.1 | -67.2
O=C(C1CCOCC1)N1C[C@H]2[C@@H](c3ccccc31)[C@H](CO)N2C(=O)c1ccccc1 | · | · | · | · | -8.9 | ·
O=C(c1ccncc1)N1C[C@H]2[C@@H](c3ccccc31)[C@H](CO)N2C(=O)Nc1ccccc1Cl | · | · | · | · | 9.8 | ·
COc1cc(-c2nnc(SCC3(c4ccc(Br)cc4)OCCO3)o2)cc(OC)c1OC | 22.4 | 0.9 | -11.4 | 49.3* | · | ·
CCOc1cc(-c2cc(-c3ccccc3)nc(N)c2C#N)ccc1O | -3.4 | 9.8 | 2.1 | 36.6* | · | ·
COC(=O)[C@]12C[C@H](CC(=O)NCc3ccccc3)C(=O)N(Cc3ccc4c(c3)OCO4)C1=C[C@H](C(C)(C)C)O[C@@H]2C | · | · | · | · | 5.4 | -7.6
CNC[C@@H]1Oc2ncc(-c3ccccc3F)cc2C(=O)N([C@@H](C)CO)C[C@@H]1C | · | · | · | · | -12.7 | -12.5[16.7 µM]
O=C([C@H]1N[C@H]2c3ccc(/C=C/c4ccccc4)c(=O)n3C[C@H]2[C@@H]1CO)N1CCCCC1 | · | · | · | · | · | -7.5[16.7 µM]
C[C@@H](NC(=O)C[C@H]1C[C@H]2c3cc(NC(=O)CN(C)C)ccc3O[C@H]2[C@@H](CO)O1)c1ccccc1 | · | · | · | · | 6.1 | -5.9[16.7 µM]
C[C@@H]1CCCCO[C@@H](CN(C)Cc2ccc(C(F)(F)F)cc2)[C@H](C)CN([C@H](C)CO)C(=O)c2cc(NS(=O)(=O)c3cccs3)ccc2O1 | · | · | · | · | 89.0* | ?
O=C(C[C@H]1CC[C@H]2[C@@H](COC[C@H](O)CN2Cc2cc(F)cc(F)c2)O1)NC1CCCC1 | · | · | · | · | 13.4 | 21.5[16.7 µM]
O=C([C@H]1[C@H](CO)[C@H]2Cn3c(ccc(C4=CCCC4)c3=O)[C@@H]1N2C(=O)c1cccnc1)N1CCOCC1 | · | · | · | · | -1.2 | ·
Cc1nonc1CN(C)C(=O)CC1C(=O)NCCN1Cc1c(F)cccc1Cl (centres undefined) | -11.7 | 0.8 | 8.8 | 0.0 | -11.2 | -14.3
C[C@H](CO)N1C[C@H](C)[C@@H](CN(C)S(=O)(=O)c2ccc(F)cc2)Oc2ccc(NC(=O)Nc3ccc(C(F)(F)F)cc3)cc2C1=O | -1.1 | 0.6 | -11.9 | -7.1 | 74.6*! | 0.3
COc1ccc(NC(=O)C2Cc3c(-c4ccccc4Oc4ccccc4)ccnc3O2)cc1OC (centres undefined) | · | · | · | -5.2 | 29.9 | 67.4*
COC(=O)[C@H](CC(C)C)N(Cc1ccccc1)S(=O)(=O)N(Cc1ccc(OC)cc1)[C@@H](CC(C)C)C(=O)OC | -1.8 | 2.5 | -3.3 | -8.5 | 17.4 | 74.5*
O=C(Cn1ncc(Cl)c(Cl)c1=O)NC(=O)NC1CCCCC1 | 2.9 | -15.2 | -9.5 | 0.7 | 91.4* | 61.4*
Cc1ccc(C(c2nc3ccccc3[nH]2)n2c(-c3ccccc3)nc3ccccc32)cc1 (centres undefined) | · | · | · | -1.6 | -132.5 | 58.1*
C=C1c2cccc(O)c2C(=O)C2C(=O)[C@]3(O)C(=O)C(C(N)=O)C(=O)[C@@H](N(C)C)[C@@H]3[C@@H](O)[C@H]12 (some centres undefined) | 14.7 | 13.9 | 12.5 | 2.1 | 11.0 | 59.8*
O=C(CCl)NCc1cc(-c2ccc(Cl)cc2)no1 | 2.4 | 2.3 | -11.9 | 8.0 | 63.8* | 16.1
SMILES | Arrestin-AP2 inh | Rtt109 HAT inh | PfHsp90 yeast 2 | N-glyco inh | PAX8 inh HTS | HIV Env fusion
CO[C@@H]1CN(C)C(=O)c2ccc(NS(=O)(=O)c3ccccc3F)cc2OC[C@H](C)NC[C@H]1C | · | · | · | · | -4.9 | -5.1[16.7 µM]
C[C@H]1CN([C@@H](C)CO)C(=O)Cc2cc(NC(=O)CCN3CCOCC3)ccc2O[C@H]1CN(C)S(=O)(=O)c1ccc(F)cc1 | · | · | · | · | -4.8 | ·
COc1ccccc1CNC(=O)C[C@@H]1CC[C@H](NC(C)=O)[C@H](CO)O1 | · | · | · | · | -4.6 | -4.6[16.7 µM]
O=C(NC(Cc1ccccc1)C(=O)NC(Cc1ccccc1)C(=O)O)c1ccccc1 (centres undefined) | 2.3 | -9.1 | 5.6 | 0.5 | -5.1 | -10.0
C[C@@H]1CCCCO[C@H](CN(C)Cc2ccc(C(F)(F)F)cc2)[C@H](C)CN([C@@H](C)CO)C(=O)c2cc(NS(=O)(=O)c3cccs3)ccc2O1 | · | · | · | · | 93.3* | ?
O=C(NCCc1ccccc1)C1CCC(=O)N(CCCN2CCCC2=O)C1 (centres undefined) | 3.2 | -4.3 | 23.2 | 2.0 | -6.3 | 6.0
CC(C)c1ccc(N(C(=O)c2ccco2)C(C(=O)NC2CCCC2)c2ccncc2)cc1 (centres undefined) | 0.5 | 23.4 | -17.6 | -0.5 | -56.1 | 61.9*
CCc1ccc(CNC(=O)Cc2ccc(NC(=O)C3=C(C)OCCS3)cc2)cc1 | 16.4 | -8.2 | -1.0 | 30.9* | 11.3 | i
COCC(=O)N1CC2(C1)CN(Cc1ccccn1)[C@@H](CO)c1[nH]c3cc(OC)ccc3c12 | · | · | · | · | 6.4 | ·
O=C(Nc1ccc2nc(-c3ccc4nc[nH]c4c3)[nH]c2c1)c1cccs1 | 23.8 | 7.2 | -15.6 | 1.8 | 67.7* | -27.4
Cc1ccc(S(=O)(=O)N2CCCCC2)cc1NC(=O)c1nn(C)c(=O)c2ccccc12 | -7.0 | -9.4 | · | -1.8 | -5.4 | 65.9*
CCOC(=O)c1c(C)oc2c(F)c(F)c(F)c(F)c2c1=O | 26.0 | 4.2 | · | 30.5* | · | ·
COc1ccc(N(C(=O)c2ccco2)C(C(=O)NC2CCCC2)c2ccncc2)cc1 (centres undefined) | 19.8 | -5.6 | -17.2 | 1.1 | -0.3 | -8.4
COc1ccccc1C(=O)N1CCN(C(=O)c2oc3ccc(C)cc3c2C)CC1 | -10.6 | -3.6 | 3.6 | -0.8 | 8.8 | 65.9*
COCCn1c(SCC(=O)NC(=O)NC(C)(C)C)nc2ccccc21 | -4.4 | -15.0 | -6.8 | 0.9 | · | 122.8*
O=C(Nc1ccc(N2CCCCC2)cc1)c1ccc([N+](=O)[O-])o1 | 7.0 | 1.0 | 4.3 | -7.7 | 16.3 | -276.0
Oc1ccc(C[C@@H](CN2CCCC2CN2C(=S)NC[C@@H]2Cc2ccccc2)N2C[C@H](Cc3ccccc3)N(CC3CCCCC3)C2=S)cc1 (some centres undefined) | · | · | · | · | 18.8 | -25.9
CC(C)CCN(C(=O)c1csnn1)C(C(=O)NC1CCCCC1)c1ccc(F)cc1 (centres undefined) | 19.7 | -4.9 | 13.4 | -0.1 | 10.2 | 58.9*
CN(C(=O)c1ccc(NC(=O)Cc2ccc(NC(=O)C3CCCN(C(=O)CCc4ccccc4)C3)cc2)cc1)C1CC1 (centres undefined) | · | 14.0 | -17.5 | 1.8 | 11.6 | 55.9*
COc1cc2cnc(-c3ccccc3)c(-c3ccc(C(F)(F)F)cc3)c2cc1OC | · | -3.2 | -15.5 | -0.3 | 6.2 | 84.4*
